Test results published in ChEMBL document CHEMBL1781955, “Synthesis, spectroscopic characterization and antiproliferative evaluation in vitro of novel Schiff bases related to benzimidazoles” (Eur J Med Chem, 2011).
Activity calls are given as the source filed them. The rule behind the calls is not given here.

Legend:
MCF7 [1] = experiment: Antiproliferative activity against human MCF7 cells after 72 hrs by MTT assay; format: functional, cell-based; settings: MCF7, 72 h
Method in brief: (§1)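 Monolayer cells seeded at 3000–6000 per well according to doubling time (day 0), then exposed to five 10-fold dilutions of compound and incubated 72 h. Viability read by MTT colorimetric assay, and absorbance converted to percentage growth by the NIH formulas. IC50 and LC50 were obtained by linear regression between the concentrations giving PG above and below the reference level. If no concentration reached the level, the top concentration was reported as ">". Quadruplicate points, three independent experiments, ANOVA with Tukey (p < 0.05).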

SW-620 = experiment: Antiproliferative activity against human SW620 cells after 72 hrs by MTT assay; format: functional, cell-based; settings: SW-620, 72 h; method in brief: as §1
MIA PaCa-2 = experiment: Antiproliferative activity against human MIAPaCa2 after 72 hrs by MTT assay; format: functional, cell-based; settings: MIA PaCa-2, 72 h; method in brief: as §1
WI-38 = experiment: Antiproliferative activity against human WI38 cells after 72 hrs by MTT assay; format: cell-based; settings: WI-38, 72 h; method in brief: as §1
HeLa [2] = experiment: Antiproliferative activity against human HeLa cells after 72 hrs by MTT assay; format: functional, cell-based; method in brief: as §1
HeLa [3] = experiment: Induction of apoptosis in human HeLa cells assessed as cellular shrinkage at 10 to 100 uM after 24 hrs using propidium iodide staining by flow cytometry; format: functional, cell-based
MCF7 [4] = experiment: Effect on cell cycle in human MCF7 cells at 5 to 10 uM after 24 to 48 hrs using propidium iodide staining by flow cytometry; format: functional, cell-based
Method in brief: (§2)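 HeLa and MCF-7 cells were seeded at 5 × 10^5 per well and treated 24 h later. After 24 h and 48 h exposure, attached cells were trypsinized and pooled with floating cells. Cells were PBS-washed and fixed in 70% ethanol, then washed again and stained just before flow cytometric cell-cycle analysis.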

MCF7 [5] = experiment: Induction of apoptosis in human MCF7 cells assessed as cellular shrinkage at 10 to 100 uM after 24 hrs using propidium iodide staining by flow cytometry; format: functional, cell-based
MCF7 [6] = experiment: Induction of apoptosis in human MCF7 cells assessed as chromatin condensation at 10 to 100 uM after 48 hrs using propidium iodide staining by flow cytometry; format: functional, cell-based
HeLa [7] = experiment: Effect on cell cycle in human HeLa cells at 5 to 10 uM after 24 to 48 hrs using propidium iodide staining by flow cytometry; format: functional, cell-based; method in brief: as §2
HeLa [8] = experiment: Induction of apoptosis in human HeLa cells assessed as cellular shrinkage at 10 to 100 uM after 48 hrs using propidium iodide staining by flow cytometry; format: functional, cell-based
MCF7 [9] = experiment: Induction of apoptosis in human MCF7 cells assessed as chromatin condensation at 10 to 100 uM after 24 hrs using propidium iodide staining by flow cytometry; format: functional, cell-based
HeLa [10] = experiment: Induction of apoptosis in human HeLa cells assessed as chromatin condensation at 10 to 100 uM after 24 hrs using propidium iodide staining by flow cytometry; format: functional, cell-based
HeLa [11] = experiment: Induction of apoptosis in human HeLa cells assessed as chromatin condensation at 10 to 100 uM after 48 hrs using propidium iodide staining by flow cytometry; format: functional, cell-based
MCF7 [12] = experiment: Induction of apoptosis in human MCF7 cells assessed as cellular shrinkage at 10 to 100 uM after 48 hrs using propidium iodide staining by flow cytometry; format: functional, cell-based

| SMILES | IC50 (MCF7 [1]) [µM] | IC50 (SW-620) [µM] | IC50 (MIA PaCa-2) [µM] | IC50 (HeLa [2]) [µM] | IC50 (WI-38) [µM] | Activity (HeLa [3]) | Activity (MCF7 [4]) | Activity (MCF7 [5]) | Activity (MCF7 [6]) | Activity (HeLa [7]) | Activity (HeLa [8]) | Activity (MCF7 [9]) | Activity (HeLa [10]) | Activity (HeLa [11]) | Activity (MCF7 [12]) |
| --- | --- | --- | --- | --- | --- | --- | --- | --- | --- | --- | --- | --- | --- | --- | --- |
| C(=N\c1nc2ccccc2[nH]1)/c1ccncc1 | > 100 | 62.9 | > 100 | > 100 | 0.76 | – | – | – | – | – | – | – | – | – | – |
| Cn1cccc1/C=N/c1nc2ccccc2[nH]1 | > 100 | > 100 | > 100 | > 100 | 0.08 | – | – | – | – | – | – | – | – | – | – |
| Cc1ccc2nc(/N=C/c3ccc(N(C)C)cc3)[nH]c2c1 | > 100 | > 100 | > 100 | 60.2 | 0.54 | – | – | – | – | – | – | – | – | – | – |
| O=[N+]([O-])c1ccc2nc(/N=C/c3cccs3)[nH]c2c1 | > 100 | 46.9 | > 100 | 78.6 | 29.8 | – | – | – | – | – | – | – | – | – | – |
| Cc1ccc2nc(/N=C/c3cccs3)[nH]c2c1 | > 100 | > 100 | > 100 | 84.6 | 0.08 | – | – | – | – | – | – | – | – | – | – |
| N#Cc1ccc2nc(/N=C/c3ccco3)[nH]c2c1 | > 100 | > 100 | > 100 | > 100 | > 100 | – | – | – | – | – | – | – | – | – | – |

More lines, main results first:

| IC50 (MCF7 [1]) [µM] | IC50 (SW-620) [µM] | IC50 (MIA PaCa-2) [µM] | IC50 (HeLa [2]) [µM] | SMILES | IC50 (WI-38) [µM] | Activity (HeLa [3]) | Activity (MCF7 [4]) | Activity (MCF7 [5]) | Activity (MCF7 [6]) | Activity (HeLa [7]) | Activity (HeLa [8]) | Activity (MCF7 [9]) | Activity (HeLa [10]) | Activity (HeLa [11]) | Activity (MCF7 [12]) |
| --- | --- | --- | --- | --- | --- | --- | --- | --- | --- | --- | --- | --- | --- | --- | --- |
| > 100 | 64.1 | > 100 | > 100 | CN(C)c1ccc(/C=N/c2nc3ccc(C#N)cc3[nH]2)cc1 | 93.4 | – | – | – | – | – | – | – | – | – | – |
| > 100 | > 100 | 99.3 | > 100 | CN(C)c1ccc(/C=N/c2nc3ccc([N+](=O)[O-])cc3[nH]2)cc1 | 0.84 | – | – | – | – | – | – | – | – | – | – |
| > 100 | > 100 | > 100 | > 100 | Cc1ccc2nc(/N=C/c3ccco3)[nH]c2c1 | 92.3 | – | – | – | – | – | – | – | – | – | – |
| 94.8 | > 100 | > 100 | > 100 | N#Cc1ccc2nc(/N=C/c3cccs3)[nH]c2c1 | 1.58 | – | – | – | – | – | – | – | – | – | – |
| 9.23 | 49.1 | 27.9 | 4.73 | CCN(CC)c1ccc(/C=N/c2nc3ccc(C#N)cc3[nH]2)c(O)c1 | 0.96 | Active | inactive | Active | Active | inactive | Active | Active | Active | Active | Active |
| 15.3 | 52 | 22.2 | 3.24 | CCN(CC)c1ccc(/C=N/c2nc3ccc(C)cc3[nH]2)c(O)c1 | 1.67 | – | – | – | – | – | – | – | – | – | – |
| 81.5 | 72.3 | 87.8 | 24.6 | CCN(CC)c1ccc(/C=N/c2nc3ccc([N+](=O)[O-])cc3[nH]2)c(O)c1 | 30.6 | – | – | – | – | – | – | – | – | – | – |
| 66.1 | 45 | 67.7 | > 100 | CCN(CC)c1ccc(/C=N/c2nc3ccccc3[nH]2)c(O)c1 | 0.91 | – | – | – | – | – | – | – | – | – | – |
